From ChEMBL document CHEMBL4622996, “Discovery of Vixotrigine: A Novel Use-Dependent Sodium Channel Blocker for the Treatment of Trigeminal Neuralgia” (ACS Med Chem Lett, 2020)

What was measured:
[1] = biological target: T1, Sodium channel protein type 3 subunit alpha (Homo sapiens, UniProt Q9NY46); test: Inhibition of Nav1.3 (unknown origin) expressed in HEK293 cells assessed as 15% inhibition of sodium current incubated for 3 to 3.5 mins by electrophysiology assay; type: cell-based
In short: (§1)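 HEK293 cells stably expressing NaV1.3, grown in DMEM-F12 with 10% FBS at 37 °C, dissociated at 50–70% confluency; IonWorksHT planar patch clamp at 21–23 °C, amphotericin perforated access; intracellular K-gluconate 100, KCl 40, MgCl2 3.2, EGTA 3, HEPES 5 mM, pH 7.3.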
Target sequence in this assay (Q9NY46 whole entry, looked up): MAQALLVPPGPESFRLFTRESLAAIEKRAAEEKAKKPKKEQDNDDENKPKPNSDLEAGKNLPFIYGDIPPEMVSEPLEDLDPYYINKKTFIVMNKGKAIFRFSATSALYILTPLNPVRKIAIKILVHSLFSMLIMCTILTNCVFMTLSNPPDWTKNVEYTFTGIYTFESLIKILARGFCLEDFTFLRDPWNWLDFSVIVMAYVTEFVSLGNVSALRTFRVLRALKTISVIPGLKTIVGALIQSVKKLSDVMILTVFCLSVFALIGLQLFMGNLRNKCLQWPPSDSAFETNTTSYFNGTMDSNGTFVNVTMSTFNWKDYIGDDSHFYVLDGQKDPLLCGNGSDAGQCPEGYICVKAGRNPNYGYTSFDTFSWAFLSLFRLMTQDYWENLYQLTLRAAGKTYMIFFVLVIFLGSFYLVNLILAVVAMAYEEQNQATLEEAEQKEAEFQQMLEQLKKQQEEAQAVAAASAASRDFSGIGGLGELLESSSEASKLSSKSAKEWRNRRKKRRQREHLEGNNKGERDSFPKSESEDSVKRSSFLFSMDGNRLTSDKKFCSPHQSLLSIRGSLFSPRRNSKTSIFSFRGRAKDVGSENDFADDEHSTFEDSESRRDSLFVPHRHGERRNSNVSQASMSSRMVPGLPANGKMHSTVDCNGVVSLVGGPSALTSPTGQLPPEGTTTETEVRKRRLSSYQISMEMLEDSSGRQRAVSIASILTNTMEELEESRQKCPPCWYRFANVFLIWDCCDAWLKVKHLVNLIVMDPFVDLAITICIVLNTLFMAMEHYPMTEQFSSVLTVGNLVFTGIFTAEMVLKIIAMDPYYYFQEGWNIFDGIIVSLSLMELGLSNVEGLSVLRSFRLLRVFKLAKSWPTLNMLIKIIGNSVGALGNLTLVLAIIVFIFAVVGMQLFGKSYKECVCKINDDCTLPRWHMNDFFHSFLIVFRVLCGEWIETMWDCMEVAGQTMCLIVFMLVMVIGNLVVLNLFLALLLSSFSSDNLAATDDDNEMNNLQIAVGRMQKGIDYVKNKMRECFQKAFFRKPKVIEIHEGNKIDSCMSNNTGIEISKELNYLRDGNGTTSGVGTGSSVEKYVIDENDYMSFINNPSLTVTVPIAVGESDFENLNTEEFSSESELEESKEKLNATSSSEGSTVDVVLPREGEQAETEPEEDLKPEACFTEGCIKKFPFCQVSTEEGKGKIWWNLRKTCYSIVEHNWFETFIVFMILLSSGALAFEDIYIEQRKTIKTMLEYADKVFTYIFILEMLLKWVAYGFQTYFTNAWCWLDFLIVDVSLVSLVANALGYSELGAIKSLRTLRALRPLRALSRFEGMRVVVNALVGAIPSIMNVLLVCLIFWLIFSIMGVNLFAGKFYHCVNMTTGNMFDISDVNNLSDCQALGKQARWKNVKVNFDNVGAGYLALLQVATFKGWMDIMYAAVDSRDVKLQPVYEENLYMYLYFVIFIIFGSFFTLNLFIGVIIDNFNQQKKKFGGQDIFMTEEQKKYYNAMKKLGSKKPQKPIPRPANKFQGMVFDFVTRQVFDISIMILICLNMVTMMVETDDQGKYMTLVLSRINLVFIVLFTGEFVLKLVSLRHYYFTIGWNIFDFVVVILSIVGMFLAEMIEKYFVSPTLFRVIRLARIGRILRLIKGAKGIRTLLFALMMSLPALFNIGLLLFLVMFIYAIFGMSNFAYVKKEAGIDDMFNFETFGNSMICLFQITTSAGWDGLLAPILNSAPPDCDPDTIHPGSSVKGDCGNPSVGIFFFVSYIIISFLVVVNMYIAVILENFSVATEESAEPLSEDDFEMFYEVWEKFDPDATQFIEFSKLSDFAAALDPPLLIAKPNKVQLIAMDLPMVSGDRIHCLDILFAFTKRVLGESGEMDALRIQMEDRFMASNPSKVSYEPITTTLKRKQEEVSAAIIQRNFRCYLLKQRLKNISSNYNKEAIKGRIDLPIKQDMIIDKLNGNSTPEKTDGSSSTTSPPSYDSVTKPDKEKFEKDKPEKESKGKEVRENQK

[2] = biological target: Cytochrome P450 2D6 (Homo sapiens, UniProt P10635); test: Inhibition of CYP2D6 (unknown origin); type: ADME
[3] = Tmax in dog at 3 mg/kg, po; type: ADME, organism-based, Canis lupus familiaris; details: in vivo
[4] = biological target: T2, Amine oxidase [flavin-containing] B (Homo sapiens, UniProt P27338); test: Inhibition of MAO-B (unknown origin)
T2 sequence (P27338 whole entry): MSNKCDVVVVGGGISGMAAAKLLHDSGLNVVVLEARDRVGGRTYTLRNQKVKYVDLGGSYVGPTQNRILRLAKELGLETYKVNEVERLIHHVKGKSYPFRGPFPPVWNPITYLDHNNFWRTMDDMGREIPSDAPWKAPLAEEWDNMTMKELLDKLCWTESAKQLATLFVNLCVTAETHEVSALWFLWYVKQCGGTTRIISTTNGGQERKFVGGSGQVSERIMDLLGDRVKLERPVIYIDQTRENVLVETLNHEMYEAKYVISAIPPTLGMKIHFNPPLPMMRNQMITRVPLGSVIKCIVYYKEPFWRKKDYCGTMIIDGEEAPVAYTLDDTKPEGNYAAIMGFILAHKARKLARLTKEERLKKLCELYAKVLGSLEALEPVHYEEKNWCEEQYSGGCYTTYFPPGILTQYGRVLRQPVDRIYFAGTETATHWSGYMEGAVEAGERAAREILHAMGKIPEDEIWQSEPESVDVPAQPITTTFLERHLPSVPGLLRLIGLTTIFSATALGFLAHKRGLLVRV
In short: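 MAO-B inhibition measured in human liver microsomes, reported as pIC50.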

[5] = biological target: T3, Cytochrome P450 1A2 (Homo sapiens, UniProt P05177); test: Inhibition of CYP1A2 (unknown origin); type: ADME
T3 sequence (P05177 whole entry): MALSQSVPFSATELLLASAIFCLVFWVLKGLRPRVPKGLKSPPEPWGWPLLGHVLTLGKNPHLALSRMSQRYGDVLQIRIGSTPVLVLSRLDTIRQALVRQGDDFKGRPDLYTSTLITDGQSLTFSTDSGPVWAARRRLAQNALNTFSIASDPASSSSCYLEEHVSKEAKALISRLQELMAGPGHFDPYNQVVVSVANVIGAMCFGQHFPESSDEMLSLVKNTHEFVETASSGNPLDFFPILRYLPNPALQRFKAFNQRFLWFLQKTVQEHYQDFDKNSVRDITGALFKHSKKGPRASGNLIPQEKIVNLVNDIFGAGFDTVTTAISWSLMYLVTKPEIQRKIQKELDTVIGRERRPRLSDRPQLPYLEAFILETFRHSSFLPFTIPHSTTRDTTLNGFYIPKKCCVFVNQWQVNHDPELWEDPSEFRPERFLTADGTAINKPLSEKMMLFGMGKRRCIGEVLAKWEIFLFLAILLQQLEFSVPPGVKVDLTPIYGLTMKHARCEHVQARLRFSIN

[6] = Plasma concentration in rat after measuring the spontaneous locomotor activity at 60 mg/kg, po measured after 60 mins post dose; type: ADME, organism-based
In short: (§2)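 Male rats, spontaneous locomotor activity test; oral doses 60, 100 or 300 mg/kg given 30 min before the session; plasma sampled 60 min postdose at 60 mg/kg.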

[7] = Toxicity in rat assessed as sedation by measuring spontaneous locomotor activity at 100 to 300 mg/kg, po; type: organism-based; details: in vivo; in short: as §2
[8] = Aqueous solubility of the compound in FeSSIF; type: physicochemical
[9] = Total blood clearance in monkey blood at 0.5 mg/kg, iv; type: ADME, organism-based, Macaca mulatta; details: rhesus monkey
[10] = biological target: T4, Cytochrome P450 2A6 (Homo sapiens, UniProt P11509); test: Inhibition of CYP2A6 (unknown origin); type: ADME
T4 sequence (P11509 whole entry): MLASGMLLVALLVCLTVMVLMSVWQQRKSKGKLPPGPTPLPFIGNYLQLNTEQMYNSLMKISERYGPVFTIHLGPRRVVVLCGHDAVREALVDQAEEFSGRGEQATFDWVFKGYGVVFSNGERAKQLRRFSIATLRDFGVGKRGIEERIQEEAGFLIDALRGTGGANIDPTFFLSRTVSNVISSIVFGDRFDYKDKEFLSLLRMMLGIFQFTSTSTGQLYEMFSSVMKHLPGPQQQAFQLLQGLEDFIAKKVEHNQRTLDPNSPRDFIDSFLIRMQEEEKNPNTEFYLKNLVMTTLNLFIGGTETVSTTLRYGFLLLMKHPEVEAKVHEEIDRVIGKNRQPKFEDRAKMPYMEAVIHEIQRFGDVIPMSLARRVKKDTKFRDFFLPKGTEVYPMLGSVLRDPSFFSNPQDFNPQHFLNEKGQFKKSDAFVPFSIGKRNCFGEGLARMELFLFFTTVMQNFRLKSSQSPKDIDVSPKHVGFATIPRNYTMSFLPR

[11] = Oral bioavailability in monkey at 3 mg/kg; type: ADME, organism-based, Macaca mulatta; details: rhesus monkey, in vivo
[12] = Apparent permeability in dog MDCK cells at pH 7.4; type: ADME, cell-based, Canis lupus familiaris
In short: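 MDCK cell monolayer permeability measured at pH 7.4, reported as apparent permeability in nm/s.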

[13] = Tmax in monkey at 3 mg/kg, po; type: ADME, organism-based, Macaca mulatta; details: rhesus monkey, in vivo
[14] = biological target: T1, Sodium channel protein type 3 subunit alpha; test: Inhibition of Nav1.3 (unknown origin) expressed in HEK293 cells assessed as inhibition of sodium current incubated for 3 to 3.5 mins by electrophysiology assay; type: cell-based; in short: as §1
Target sequence in this assay (Q9NY46 whole entry): as the sequence (Q9NY46 whole entry, looked up) above

[15] = biological target: T5, Solute carrier family 22 member 6 (Homo sapiens, UniProt Q4U2R8); test: Inhibition of OAT1 (unknown origin)
T5 sequence (Q4U2R8 whole entry): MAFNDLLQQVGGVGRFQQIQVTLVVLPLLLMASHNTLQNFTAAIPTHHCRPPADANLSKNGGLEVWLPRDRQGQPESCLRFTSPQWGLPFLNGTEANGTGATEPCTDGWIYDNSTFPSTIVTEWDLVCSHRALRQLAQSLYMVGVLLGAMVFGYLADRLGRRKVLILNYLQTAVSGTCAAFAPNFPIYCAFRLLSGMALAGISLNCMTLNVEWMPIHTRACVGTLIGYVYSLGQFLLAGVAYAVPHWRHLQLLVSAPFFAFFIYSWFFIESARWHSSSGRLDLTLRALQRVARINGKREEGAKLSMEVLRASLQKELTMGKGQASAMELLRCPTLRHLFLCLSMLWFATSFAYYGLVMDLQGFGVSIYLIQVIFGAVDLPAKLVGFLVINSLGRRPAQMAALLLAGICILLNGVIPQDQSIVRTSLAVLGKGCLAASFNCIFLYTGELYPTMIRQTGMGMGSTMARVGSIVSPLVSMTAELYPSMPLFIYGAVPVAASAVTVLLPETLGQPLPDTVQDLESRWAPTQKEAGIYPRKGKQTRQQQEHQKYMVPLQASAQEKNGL

Cytochrome P450 2D6, sequence (P10635 whole entry): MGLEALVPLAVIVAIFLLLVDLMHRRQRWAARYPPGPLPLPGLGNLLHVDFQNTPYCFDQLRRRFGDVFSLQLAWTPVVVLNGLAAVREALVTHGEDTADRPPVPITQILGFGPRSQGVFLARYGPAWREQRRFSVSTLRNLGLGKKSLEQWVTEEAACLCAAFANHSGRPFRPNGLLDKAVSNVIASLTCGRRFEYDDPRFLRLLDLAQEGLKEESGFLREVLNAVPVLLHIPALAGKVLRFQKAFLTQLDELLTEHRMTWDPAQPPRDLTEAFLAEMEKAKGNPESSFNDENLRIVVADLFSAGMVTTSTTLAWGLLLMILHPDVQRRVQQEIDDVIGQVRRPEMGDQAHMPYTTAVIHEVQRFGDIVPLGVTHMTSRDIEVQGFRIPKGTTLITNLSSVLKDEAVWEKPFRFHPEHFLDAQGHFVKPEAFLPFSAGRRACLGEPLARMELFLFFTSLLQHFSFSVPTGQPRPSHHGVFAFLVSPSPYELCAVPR

For `Cl.NC(=O)[C@@H]1CC[C@H](c2ccc(OCc3ccccc3F)cc2)N1` [RAXATRIGINE HYDROCHLORIDE], the log(activity) [1] was -5.5, the IC50 [2] was > 100 µM and the Tmax [3] was 0.75 h. The IC50 [4] was 0.00398 µM, the IC50 [5] was 13 µM and the concentration at 1 h [6] was 13.1 µg/mL. For the same compound, the Activity [7] was “Toxic”, the solubility [8] was 6.9 mg/mL and the clearance [9] was 0.3 L/h/kg. For the same compound, the IC50 [10] was > 100 µM, the bioavailability [11] was 42% and the Papp [12] was 386 nm/s. For the same compound, the Tmax [13] was 2 h, the IC50 [14] was 63.1 µM and the “inhibition (INH)” value [15] was “Not Active”.
